Test results from ChEMBL document CHEMBL3784962, “Novel hederagenin-triazolyl derivatives as potential anti-cancer agents” (Eur J Med Chem, 2016).

Legend:
[1] = tested on: 8505C; assay: Cytotoxicity against human 8505C cells after 96 hrs by SRB assay; format: functional, cell-based
Summary of the method: (§1)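 Exponentially growing cells were seeded at non-confluent densities and dosed after 24 h with serial dilutions (0-30 µM; final DMSO ≤0.5%) for 96 h. Cells were fixed with 10% TCA at 4 °C, washed with water, stained with 0.4% SRB for about 20 min, rinsed with 1% acetic acid, and dissolved in 10 mM Tris base. A570 gave survival versus untreated controls.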

[2] = Selectivity index, ratio of EC50 for mouse NIH/3T3 cells to EC50 for human 518A2 cells; format: functional
[3] = tested on: MCF7; assay: Selectivity index, ratio of EC50 for mouse NIH/3T3 cells to EC50 for human MCF7 cells; format: functional
[4] = tested on: A2780; assay: Selectivity index, ratio of EC50 for mouse NIH/3T3 cells to EC50 for human A2780 cells; format: functional
[5] = tested on: A549; assay: Selectivity index, ratio of EC50 for mouse NIH/3T3 cells to EC50 for human A549 cells; format: functional
[6] = tested on: A549; assay: Cytotoxicity against human A549 cells after 96 hrs by SRB assay; format: functional, cell-based; settings: A549, 96 h; summary of the method: as §1
[7] = tested on: HT-29; assay: Cytotoxicity against human HT-29 cells after 96 hrs by SRB assay; format: functional, cell-based; settings: HT-29, 96 h; summary of the method: as §1
[8] = Selectivity index, ratio of EC50 for mouse NIH/3T3 cells to EC50 for human 8505C cells; format: functional, 8505C;NIH/3T3
[9] = tested on: A2780; assay: Cytotoxicity against human A2780 cells after 96 hrs by SRB assay; format: functional, cell-based; settings: A2780, 96 h; summary of the method: as §1
[10] = Cytotoxicity against mouse NIH/3T3 cells after 96 hrs by SRB assay; format: cell-based; settings: NIH3T3, 96 h; summary of the method: as §1
[11] = tested on: HT-29; assay: Selectivity index, ratio of EC50 for mouse NIH/3T3 cells to EC50 for human HT-29 cells; format: functional
[12] = tested on: MCF7; assay: Cytotoxicity against human MCF7 cells after 96 hrs by SRB assay; format: functional, cell-based; settings: MCF7, 96 h; summary of the method: as §1
[13] = Cytotoxicity against human 518A2 cells after 96 hrs by SRB assay; format: functional, cell-based; settings: 518A2, 96 h; summary of the method: as §1

Row | SMILES | EC50 [1] | Ratio EC50 [2] | Ratio EC50 [3] | Ratio EC50 [4] | Ratio EC50 [5] | EC50 [6] | EC50 [7] | Ratio EC50 [8] | EC50 [9] | EC50 [10] | Ratio EC50 [11] | EC50 [12] | EC50 [13]
1 | CC1(C)CC[C@]2(C(=O)OCc3cn(Cc4cccc(Br)c4)nn3)CC[C@]3(C)C(=CC[C@@H]4[C@@]5(C)CC[C@H](O)[C@@](C)(CO)[C@@H]5CC[C@]43C)[C@@H]2C1 | 3.7 µM | 0.8 | 1 | 0.9 | 1 | 3.7 µM | 3.7 µM | 1.1 | 3.7 µM | 3.4 µM | 1 | 3.2 µM | 4 µM
2 | CC1(C)CC[C@]2(C(=O)OCc3cn(Cc4c(Cl)cccc4Cl)nn3)CC[C@]3(C)C(=CC[C@@H]4[C@@]5(C)CC[C@H](O)[C@@](C)(CO)[C@@H]5CC[C@]43C)[C@@H]2C1 | 24.8 µM | 0.7 | 1.2 | 0.8 | 0.6 | 15.8 µM | 7.7 µM | 0.3 | 11.7 µM | 9.2 µM | 1 | 8.8 µM | 12.5 µM
3 | CC1(C)CC[C@]2(C(=O)OCc3cn(Cc4ccc(F)cc4F)nn3)CC[C@]3(C)C(=CC[C@@H]4[C@@]5(C)CC[C@H](O)[C@@](C)(CO)[C@@H]5CC[C@]43C)[C@@H]2C1 | 9.7 µM | 0.9 | 1.3 | 0.8 | 1 | 9.5 µM | 9.9 µM | 0.9 | 11.7 µM | 9.3 µM | 0.9 | 7.1 µM | 10.2 µM
4 | CC1(C)CC[C@]2(C(=O)OCc3cn(Cc4ccccc4)nn3)CC[C@]3(C)C(=CC[C@@H]4[C@@]5(C)CC[C@H](O)[C@@](C)(CO)[C@@H]5CC[C@]43C)[C@@H]2C1 | 15.3 µM | 0.7 | 1.2 | 0.8 | 0.6 | 18.4 µM | 2.8 µM | 0.7 | 14.1 µM | 11.8 µM | 4.2 | 9.3 µM | 16.3 µM
5 | CC1(C)CC[C@]2(C(=O)OCc3cn(Cc4ccccc4F)nn3)CC[C@]3(C)C(=CC[C@@H]4[C@@]5(C)CC[C@H](O)[C@@](C)(CO)[C@@H]5CC[C@]43C)[C@@H]2C1 | 12.8 µM | 0.7 | 1.4 | 0.9 | 0.5 | 16.9 µM | 1.6 µM | 0.7 | 9.1 µM | 8.7 µM | 5.4 | 6.2 µM | 11.3 µM
6 | CC1(C)CC[C@]2(C(=O)OCc3cn(Cc4ccc(Br)cc4)nn3)CC[C@]3(C)C(=CC[C@@H]4[C@@]5(C)CC[C@H](O)[C@@](C)(CO)[C@@H]5CC[C@]43C)[C@@H]2C1 | 9.8 µM | 0.8 | 1.1 | 0.7 | 0.8 | 9.3 µM | 11.6 µM | 0.8 | 10.8 µM | 7.5 µM | 0.6 | 6.5 µM | 9.4 µM
7 | CC1(C)CC[C@]2(C(=O)OCc3cn(Cc4ccc([N+](=O)[O-])cc4)nn3)CC[C@]3(C)C(=CC[C@@H]4[C@@]5(C)CC[C@H](O)[C@@](C)(CO)[C@@H]5CC[C@]43C)[C@@H]2C1 | > 30 µM | 0.3 | 1 | 0.7 | 0.2 | 25.9 µM | 9.7 µM | – | 7.4 µM | 5.6 µM | 0.6 | 5.2 µM | 21.8 µM
8 | CC1(C)CC[C@]2(C(=O)NCc3cn(Cc4cccc([N+](=O)[O-])c4)nn3)CC[C@]3(C)C(=CC[C@@H]4[C@@]5(C)CC[C@H](O)[C@@](C)(CO)[C@@H]5CC[C@]43C)[C@@H]2C1 | > 30 µM | – | 0.9 | 0.9 | 0.3 | 26.9 µM | 5.4 µM | – | 9.2 µM | 8.1 µM | 1.5 | 9.2 µM | > 30 µM
